Experimental data from ChEMBL document CHEMBL4038313, “Expanding the Antiviral Spectrum of 3-Fluoro-2-(phosphonomethoxy)propyl Acyclic Nucleoside Phosphonates: Diamyl Aspartate Amidate Prodrugs” (J Med Chem, 2017).

Tests used:
[1] = Cytotoxicity against human PHA-stimulated PBMC assessed as cell viability by tetrazolium dye assay; type: cell-based
[2] = test system: Human immunodeficiency virus 1; assay: Antiviral activity against HIV-1 infected in human MT4 cells measured on day 5 post-infection by trypan blue dye staining-based method; type: functional, cell-based; conditions: Human immunodeficiency virus 1, MT4, 120 h
[3] = test system: Hepatitis B virus; assay: Antiviral activity against HBV infected in human HepG2(2.2.15) cells assessed as decrease in extracellular HBV DNA levels after 12 days by dot blot analysis; type: functional, cell-based; conditions: HepG2 2.2.15, 288 h
[4] = Selectivity index, ratio of CC50 for human PHA-stimulated PBMCs to IC50 for CCR5 tropic HIV1 BaL infected in human PHA-stimulated PBMC
[5] = Selectivity index, ratio of CC50 for human TZM-bl cells to EC50 for CXCR4-tropic HIV-1 NL4-3 infected in human TZM-bl cells; type: toxicity, cell-based; conditions: read-out: Ratio CC50/EC50
[6] = test system: Human immunodeficiency virus 1; assay: Antiviral activity against CXCR4-tropic HIV-1 NL4-3 infected in human TZM-bl cells assessed as inhibition of virus-induced cytopathic effect preincubated with cells for 30 mins followed by viral infection measured after 48 hrs in presence of p-24 HIV-1 Ag by luciferase reporter gene assay; type: functional, cell-based; conditions: Human immunodeficiency virus 1, NL4-3, TZM-bl
In short: (§1)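 TZM-bl cells, 1 × 10^4 per well in DMEM with 10% FBS and 10 mM […], incubated 30 min at 37 °C with compound. Then HIV-1 NL4.3 (X4) or BaL (R5) added at 100 pg p24 Ag per well. After 48 h, cells lysed with luciferase substrate. Tat-induced luminescence read after 10 min dark incubation as a measure of replication.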

[7] = test system: Human immunodeficiency virus 1; assay: (§2) Antiviral activity against CXCR4-tropic HIV-1 NL4-3 infected in human PHA-stimulated PBMC assessed as inhibition of viral replication by measuring reduction in p24 antigen production preincubated with cells for 30 mins followed by viral infection measured on day 10 post infection in presence of IL-2 by ELISA; type: functional; conditions: Human immunodeficiency virus 1, NL4-3
In short: (§3)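 PBMCs stimulated with 2 μg/mL PHA for 3 days at 37 °C, then 5 × 10^5 cells/ml preincubated 30 min at 37 °C with serial compound dilutions plus 2 ng/mL IL-2. Infected with 1500 pg/well HIV-1 BaL or 500 pg/well other isolates. IL-2 re-added on days 3 and 6. Supernatant p24 Ag measured by ELISA at day 10. EC50 is 50% inhibition of replication.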

[8] = test system: Human alphaherpesvirus 3; assay: Antiviral activity against thymidine kinase expressing Varicella-Zoster virus Oka strain assessed as inhibition of plaque formation; type: functional; conditions: Human alphaherpesvirus 3, strain Oka vaccine
In short: (§4)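 HEL fibroblast monolayers inoculated with 100 CCID50 HCMV (AD-169, Davis) or 20 PFU VZV (TK+ Oka, TK− 07-1). Adsorbed 1–2 h, inoculum removed, then incubated with compound dilutions. HCMV cytopathicity or VZV plaques scored once untreated infected controls reached completion. EC50 is 50% reduction. SI is CC50/EC50, and the potency ratio is the ratio of EC50s.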

[9] = Selectivity index, ratio of CC50 for HepG2.2.15 cells to EC50 for HBV ayw1 infected in human HepG2(2.2.15) cells assessed as reduction in viral replication by measuring extracellular viral DNA copy
In short: (§5)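 HepG2.2.15 cells (two copies of HBV ayw1 genome), 1.5 × 10^4/well in DMEM with 2% FBS and 380 μg/mL G418. After 16–24 h, compound added in triplicate, medium with compound renewed at day 3. Supernatant collected at day 6, Pronase-treated, and extracellular HBV DNA measured by TaqMan qPCR (precore/core) against an HBV DNA standard curve. EC50/EC90 derived; CC50 by MTS uptake.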

[10] = test system: Human betaherpesvirus 5; assay: Antiviral activity against Human cytomegalovirus AD169 infected in HEL cells assessed as inhibition of virus-induced cytopathic effect; type: functional, cell-based; conditions: Human betaherpesvirus 5, AD169, HEL; in short: as §4
[11] = Selectivity index, ratio of CC50 for human PHA-stimulated PBMC to IC50 for CXCR4-tropic HIV-1 NL4-3 infected in human PHA-stimulated PBMC
[12] = test system: Human immunodeficiency virus 2; assay: Antiviral activity against HIV-2 infected in human MT4 cells measured on day 5 post-infection by trypan blue dye staining-based method; type: functional, cell-based; conditions: Human immunodeficiency virus 2, MT4, 120 h
[13] = Cytotoxicity against human HepG2.2.15 cells assessed as cell viability by tetrazolium dye uptake assay; type: cell-based, HepG2 2.2.15
In short: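 HepG2.2.15 cells (two integrated copies of HBV ayw1 genome) were seeded at 1.5 × 10^4 cells/well in DMEM with 2% FBS, 380 μg/mL G418, glutamine, antibiotics and nonessential amino acids. After 16−24 h, medium with various compound concentrations was added in triplicate and renewed on day 3. After 6 days of treatment, viability was read by MTS uptake and CC50 was calculated.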

[14] = test system: Hepatitis B virus; assay: Antiviral activity against HBV ayw1 infected in human HepG2(2.2.15) cells assessed as reduction in viral replication by measuring extracellular viral DNA copy number after 6 days by real-time qPCR method; type: functional, cell-based; conditions: ayw1, HepG2 2.2.15, 144 h; in short: as §5
[15] = test system: Human immunodeficiency virus 1; assay: as §2, with “CCR5 tropic HIV1 BaL” for “CXCR4-tropic HIV-1 NL4-3”; type: functional; conditions: Human immunodeficiency virus 1, BaL; in short: as §3
[16] = Cytotoxic activity against HEL cells assessed as alteration of cell morphology after 3 days by microscopic method; type: cell-based; conditions: human
In short: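 HEL cells with compound; MCC is the lowest concentration giving microscopically detectable alteration of cell morphology.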

[17] = test system: Human immunodeficiency virus 1; assay: Antiviral activity against CCR5 tropic HIV1 BaL infected in human TZM-bl cells assessed as inhibition of virus-induced cytopathic effect preincubated with cells for 30 mins followed by viral infection measured after 48 hrs in presence of p-24 HIV-1 Ag by luciferase reporter gene assay; type: functional, cell-based; conditions: Human immunodeficiency virus 1, BaL; in short: as §1
[18] = test system: Human betaherpesvirus 5; assay: Antiviral activity against HCMV Davis strain infected in HEL cells assessed as inhibition of virus-induced cytopathic effect; type: functional, cell-based; conditions: Human betaherpesvirus 5, Davis; in short: as §4
[19] = test system: Human alphaherpesvirus 3; assay: Antiviral activity against thymidine kinase deficient Varicella-Zoster virus 07-1 infected in HEL cells assessed as inhibition of plaque formation; type: functional, cell-based; conditions: Human alphaherpesvirus 3, 07-1, HEL; in short: as §4
[20] = Selectivity index, ratio of CC50 for human TZM-bl cells to EC50 for CCR5 tropic HIV1 BaL infected in human TZM-bl cells; type: toxicity, cell-based; conditions: read-out: Ratio CC50/EC50
[21] = Cytotoxicity against human TZM-bl cells assessed as cell viability by tetrazolium dye assay; type: cell-based
[22] = test system: Human immunodeficiency virus 1; assay: Selectivity ratio of EC50 for tenofovir-resistant CXCR4-tropic HIV-1 NL4-3 harboring reverse transcriptase K65R mutant infected in human MT4 cells to EC50 for CXCR4-tropic HIV-1 NL4-3 infected in human MT4 cells; type: functional
In short: (§6)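 MT-4 cells, 1 × 10^4 per well, given compound dilutions and wild-type NL4-3 or K65R NL4-3. Virus titred to give 85–95% cell killing at day 6. Incubated 6 days at 37 °C, 5% CO2. Viability read by XTT at 450/650 nm. EC50 from CPE reduction and toxicity from uninfected drug wells, by four-parameter fit. Fold change is K65R EC50 over wild-type EC50.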

[23] = Cytotoxicity against human MT4 cells assessed as reduction in cell viability after 6 days by XTT tetrazolium dye-based assay; in short: as §6
[24] = test system: Human immunodeficiency virus 1; assay: Antiviral activity against CXCR4-tropic HIV-1 NL4-3 infected in human MT4 cells assessed as inhibition of virus-induced cytopathic effect after 6 days by XTT dye based assay; type: functional, cell-based; conditions: Human immunodeficiency virus 1, NL4-3, MT4, 144 h; in short: as §6
[25] = test system: Human immunodeficiency virus 1; assay: Antiviral activity against tenofovir-resistant CXCR4-tropic HIV-1 NL4-3 harboring reverse transcriptase K65R mutant infected in human MT4 cells assessed as inhibition of viral replication inhibition of virus-induced cytopathic effect after 6 days by XTT dye based assay; type: functional, cell-based; conditions: Human immunodeficiency virus 1, NL4-3, MT4, 144 h; in short: as §6
[26] = Half life in human liver microsomes at 0.1 uM in presence of NADPH by HPLC-MS/MS method; type: ADME, microsome
In short: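 Pooled human liver microsomes preincubated 10 min at 37 °C with an NADPH-regenerating system (1 mM NADP, 5 mM G6P, G6PDH) in pH 7.4 phosphate with 3 mM MgCl2 and 1 mM EDTA. Compound added at final 0.1 μM and sampled at 0–60 min into acetonitrile/methanol. Analysed by HPLC-MS/MS, mean of two experiments.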

[27] = Half life in human plasma at 1 uM by HPLC-MS/MS method; type: ADME, cell-free
In short: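 Human plasma preincubated 10 min with pH 7.4 phosphate buffer at 37 °C. Compound added at final 1 μM and sampled at 0, 0.5, 1, 1.5 and 2 h into acetonitrile. Centrifuged and analysed by HPLC-MS/MS. t1/2 is the mean of two experiments.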

[28] = Cytotoxic activity against HEL cells assessed as reduction in cell proliferation after 3 days by coulter counting method; type: cell-based; conditions: human
In short: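 HEL cells seeded at 5 × 10^3/well, grown 24 h, then given compound for 3 days at 37 °C. Cell number counted by Coulter counter. CC50 is 50% reduction of proliferation relative to untreated controls, read from graphic plots.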

[29] = Selectivity index, ratio of CC50 for human HEL cells to EC50 for HCMV Davis strain; in short: as §4
[30] = Selectivity index, ratio of CC50 for human HEL cells to EC50 for HCMV AD-169 strain; in short: as §4

Compound: Nc1ncnc2c1ncn2C[C@@H](CF)OCP(=O)(O)O
- CC50 [1]: > 100000 nM
- EC50 [2]: 8000 nM
- EC50 [3]: 1200 nM
- Ratio CC50/IC50 [4]: 27
- selectivity ratio [5]: > 17
- EC50 [6]: 5950 nM
- IC50 [7]: 1190 nM
- EC50 [8]: 98000 nM
- Ratio CC50/EC50 [9]: >61
- EC50 [10]: > 328000 nM
- Ratio CC50/IC50 [11]: 84
- EC50 [12]: 8000 nM
- CC50 [13]: > 100000 nM
- EC50 [14]: > 1650 nM
- EC90 [14]: > 100000 nM
- IC50 [15]: 3730 nM
- MCC at 72 h [16]: > 328 µM
- EC50 [17]: 6470 nM
- EC50 [18]: > 328000 nM
- EC50 [19]: 131000 nM
- selectivity ratio [20]: > 15
- CC50 [21]: > 100000 nM

Compound: C[C@H](Cn1cnc2c(N)ncnc21)OCP(=O)(O)O [TENOFOVIR ANHYDROUS]
- Ratio EC50 [22]: >16.7
- CC50 [1]: > 25000 nM
- Ratio CC50/IC50 [4]: >18
- selectivity ratio [5]: > 25
- EC50 [6]: 4000 nM
- IC50 [7]: 380 nM
- CC50 at 144 h [23]: > 20000 nM
- Ratio CC50/IC50 [11]: >66
- IC50 [15]: 1400 nM
- EC50 [24]: < 60 nM
- EC50 [17]: 6910 nM
- selectivity ratio [20]: > 14
- EC50 [25]: 100 nM
- CC50 [21]: > 100000 nM

Compound: CCCCCOC(=O)C[C@H](NP(=O)(CO[C@@H](CF)Cn1cnc2c(=O)[nH]c(N)nc21)Oc1ccccc1)C(=O)OCCCCC (stereo partly drawn)
- Ratio EC50 [22]: 8
- CC50 [1]: 9310 nM
- Ratio CC50/IC50 [4]: 55
- selectivity ratio [5]: > 1370
- half-life at 0.1 µM [26]: 2 min
- EC50 [6]: 73 nM
- IC50 [7]: 20 nM
- EC50 [8]: 890 nM
- Ratio CC50/EC50 [9]: >5000
- EC50 [10]: 4430 nM
- CC50 at 144 h [23]: > 1000 nM
- half-life at 1 µM [27]: 73 min
- Ratio CC50/IC50 [11]: 466
- CC50 at 72 h [28]: 10200 nM
- Ratio CC50/EC50 [29]: <10
- CC50 [13]: > 100000 nM
- EC50 [14]: 20 nM
- EC90 [14]: 620 nM
- IC50 [15]: 170 nM
- MCC at 72 h [16]: 153 µM
- EC50 [24]: 10 nM
- EC50 [17]: 60 nM
- EC50 [18]: 1980 nM
- Ratio CC50/EC50 [30]: <10
- EC50 [19]: 110 nM
- selectivity ratio [20]: > 1670
- EC50 [25]: 80 nM
- CC50 [21]: > 100000 nM

Compound: Nc1nc2c(ncn2CC(CF)OCP(=O)(O)O)c(=O)[nH]1 (stereo not drawn)
- EC50 [2]: 5000 nM
- EC50 [12]: 5000 nM

Compound: CCCCCOC(=O)C[C@H](NP(=O)(CO[C@H](CF)Cn1cnc2c(=O)[nH]c(N)nc21)Oc1ccccc1)C(=O)OCCCCC (stereo partly drawn)
- CC50 [1]: 11200 nM
- Ratio CC50/IC50 [4]: 86
- selectivity ratio [5]: > 625
- EC50 [6]: 160 nM
- IC50 [7]: 30 nM
- EC50 [8]: 590 nM
- Ratio CC50/EC50 [9]: >769
- EC50 [10]: 5940 nM
- Ratio CC50/IC50 [11]: 374
- CC50 at 72 h [28]: 27800 nM
- Ratio CC50/EC50 [29]: <10
- CC50 [13]: > 100000 nM
- EC50 [14]: 130 nM
- EC90 [14]: 2860 nM
- IC50 [15]: 130 nM
- MCC at 72 h [16]: 153 µM
- EC50 [17]: 220 nM
- EC50 [18]: 3050 nM
- Ratio CC50/EC50 [30]: <10
- EC50 [19]: 79 nM
- selectivity ratio [20]: > 455
- CC50 [21]: > 100000 nM
